Results of several laboratories.
Target: Serine/threonine-protein kinase N1 (PKN1, Homo sapiens, UniProt Q16512)

CC(C)NC[C@@H](C(=O)N1CCN(c2ncnc3c2[C@H](C)C[C@H]3O)CC1)c1ccc(Cl)cc1
activity vs control (enzyme activity; inhibitor; 1 µM): 1%

COc1cc(Cl)c(C(=O)N[C@@H](CN[C@H]2CC[C@@H](N)CC2)Cc2ccc(C#N)cc2)cc1-c1ccc(CN[C@H](C)c2ccc(C)cc2)o1
remaining activity (enzyme activity; inhibitor; 1 µM): 108%

Cc1c(NC(=O)c2cc(C(N)=O)nc3cc(F)ccc23)c(C(F)(F)F)nn1Cc1ccc(C(C)(C)C)cc1
remaining binding (cell-free assay; competition with immobilised ligand; 1 µM): 100%

COc1cc2ncnc(Nc3ccc(Oc4ccccc4)cc3C)c2cc1OC
inhibition (enzyme activity; inhibitor; 1 µM): 4%

Cc1c[nH]c2nccc(Oc3c(F)cc(Nc4cc(Cl)nc(N)n4)cc3F)c12
remaining binding (cell-free assay; competition with immobilised ligand; 0.1 µM): 72%

CCOc1cc(-c2nncn2C)ccc1Nc1ncc2cc(C)nc(NCC(C)(C)C)c2n1
inhibition (enzyme activity; inhibitor; FRET; 1 µM): < 15%

CC(=O)c1c(C)c2cnc(Nc3ccc(N4CCNCC4)cn3)nc2n(C2CCCC2)c1=O.Cl
activity vs control (enzyme activity; inhibitor; 1 µM): 96%

Cn1cncc1C1=CN(c2ncnc3[nH]cnc23)CCS1
inhibition (enzyme activity; inhibitor; radiometric; 2 µM): 87.7%

C[C@H](c1cccc(C#N)c1)n1cc(Cl)cc(C(N)=O)c1=N
remaining binding (cell-free assay; competition with immobilised ligand; 1 µM): 65%

CC/C(=N\NC(=O)NCc1cccc(O)c1)c1ccc(O)c(C)c1O
inhibition (enzyme activity; inhibitor; 0.1 µM): 29.1%

c1ccc(CNc2nc(N3CCOc4ccccc43)nc3c2CCCC3)cc1
inhibition (target engagement in cells; inhibitor; chemoproteomics; 20 mM): 1.6%

CC(=O)c1cnc2ccc(-c3cc(Cl)c(O)c(Cl)c3)nc2c1N[C@H]1CC[C@H](CN(C)C)CC1
activity vs control (enzyme activity; inhibitor; 1 µM): 0%

COc1cc2c(Nc3ccc(Br)cc3F)ncnc2cc1OCC1CCN(C)CC1
remaining signal (cell-free assay; 0.5 µM): 103%

Cc1c[nH]c2nc(Nc3ccc(N4CCN(C)CC4)c(F)c3)nc(-c3cccc(CC#N)c3)c12
activity vs control (enzyme activity; inhibitor; 1 µM): 19%

CN(C)C1CCN(CC#Cc2nn(C3CCCC3)c3nc(NCc4ccccc4)ncc23)C1 (stereo not drawn)
inhibition (enzyme activity; inhibitor; FRET; 0.1 µM): -1%

O=C(CSc1nc2nccnc2c(=O)n1CCc1ccccc1)Nc1nccs1
inhibition (enzyme activity; inhibitor; 10 µM): 4%

CC[C@@H]1C(=O)N(C)c2cnc(Nc3ccc(C(=O)NC4CCN(C)CC4)cc3OC)nc2N1C1CCCC1
activity vs control (enzyme activity; inhibitor; 1 µM): 77%

Cn1c2c(c3ccc(Cl)c(Cl)c31)C(C#N)C1(CCOCC1)NC2=O (stereo not drawn)
ΔTm (thermal stability; DSF; 10 µM): 0.2 °C

O=C(Nc1cnn(-c2csc(C(=O)NC3COC3)c2)c1)Nc1ccccc1Cl
remaining activity (enzyme activity; inhibitor; 5 µM): 110%

Cc1ccc(C(=O)NCc2ccsc2)cc1C#Cc1cn(C(C)C)c2ncnc(N)c12
activity vs control (enzyme activity; inhibitor; 1 µM): 93%

COc1ncc(Nc2ncc([C@@H](C)N3CCN(S(C)(=O)=O)CC3)cc2-c2nc(C)nc(N)n2)cc1F
activity vs control (enzyme activity; inhibitor; 1 µM): 94%

CN1CCC2(CC1)NC(=O)c1c(c3ccc(Cl)c(Cl)c3n1C)C2C#N (racemic)
ΔTm (thermal stability; DSF; 10 µM): 1 °C

CNC(=O)Nc1ccc2c(c1)CC[C@@]21OC(=O)N(CC(=O)N(Cc2ccc(F)cc2)[C@@H](C)C(F)(F)F)C1=O
remaining binding (cell-free assay; competition with immobilised ligand; 1 µM): 85%

CC(C)(C)c1nc2c(s1)c1nc(N)ncc1c1ccc(NS(=O)(=O)c3c(F)cccc3F)c(F)c12
remaining activity (enzyme activity; inhibitor; radiometric; 1 µM): 102%

O=C(Nc1cnn2ccc(N3CCC[C@@H]3c3cc(F)ccc3F)nc12)N1CC[C@H](O)C1
activity vs control (enzyme activity; inhibitor; 1 µM): 94%

O=C1NC(=O)c2cc(Nc3ccc(F)cc3)c(Nc3ccc(F)cc3)cc21
remaining signal (cell-free assay; 0.5 µM): 97.7%

CCCOc1ccc([C@H]2[C@H](C(=O)O)[C@@H](c3ccc4c(c3)OCO4)CN2CC(=O)Nc2c(CC)cccc2CC)cc1
remaining binding (cell-free assay; competition with immobilised ligand; 1 µM): 87%

COc1cc(-c2cc(-c3ccc(N4CCNCC4)cc3)cnc2C)cc(OC)c1OC
inhibition (enzyme activity; inhibitor; 1 µM): 6%

C#Cc1cccc(Nc2ncnc3cc(OCCOC)c(OCCOC)cc23)c1
remaining signal (cell-free assay; 0.5 µM): 108%

Cn1c2c(c3ccc(Cl)c(Cl)c31)C(C#N)C1(CCCC1)NC2=O (stereo not drawn)
ΔTm (thermal stability; DSF; 10 µM): -0.5 °C

CC(=O)C1=C(C)N(c2cccc(C(F)(F)F)c2)C(=O)N[C@@H]1c1ccc(C#N)nc1
remaining binding (cell-free assay; competition with immobilised ligand; 1 µM): 71.1%

Oc1ccc(-c2nc(-c3ccncc3)c(-c3ccc(F)cc3)[nH]2)cc1
remaining signal (cell-free assay; 0.5 µM): 78.9%

CN1CC(Oc2cnc(C#N)cc2-c2ccn3nc(NC(=O)C4CC4)cc3c2)C1
inhibition (enzyme activity; inhibitor; 1 µM): -9%

CCCS(=O)(=O)Nc1ccc(F)c(C(=O)c2c[nH]c3ncc(-c4ccc(Cl)cc4)cc23)c1F
inhibition (enzyme activity; inhibitor; 1 µM): < 10%

Cn1c2c(Cl)c(Cl)ccc2c2cc[nH]c(=O)c21
ΔTm (thermal stability; DSF; 10 µM): 0.9 °C

C[C@H](NC(=O)c1cnc2n1[C@](C)(Cc1ccc(C#N)cc1)C(=O)N2c1cc(Cl)c(F)c(Cl)c1)C(=O)NC1(c2ccccn2)CC1
remaining binding (cell-free assay; competition with immobilised ligand; 1 µM): 100%

Cl.OC1CCC(Nc2ncc3nc(Nc4c(F)cc(F)cc4F)n(C4CCOC4)c3n2)CC1 (stereo not drawn)
activity vs control (enzyme activity; inhibitor; 1 µM): 98%

Cc1ccc(NC(=O)c2ccc(CN3CCN(C)CC3)cc2)cc1Nc1nc(-c2cccnc2)cs1
remaining signal (cell-free assay; 0.5 µM): 99.3%

O=C(NCc1ncc(C(F)(F)F)cc1Cl)c1ccc2c(c1)C1(CCS(=O)(=O)CC1)[C@@H](C1CC1)N2S(=O)(=O)c1ccc(F)cc1
remaining binding (cell-free assay; competition with immobilised ligand; 1 µM): 100%
